These results are taken from ChEMBL document CHEMBL1131206, “Synthesis, anticonvulsant activity, and structure-activity relationships of sodium channel blocking 3-aminopyrroles” (J Med Chem, 1998).

SMILES strings stand for the structures. Bounds are passed on as bounds.

Holding throughout (format): functional
Test [1] deals with Rattus norvegicus. As to the kind of experiment: Anticonvulsant activity in corneal kindled rats was determined when 50 mg/kg was administered intraperitoneally. The note with it: route intraperitoneal. The method in brief:
(§1)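 Male Sprague–Dawley rats (100 g) kindled by daily corneal stimulation at 8 mA/60 Hz for 4 s until 10 consecutive stage 5 seizures (rearing and falling with clonus). Drug was given ip in 0.5% methyl cellulose in water at 0.04 mL/10 g body weight. Read-out was seizure score; abolition of the generalized (stage 4–5) seizure was the endpoint.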

Test [2] has as its system Rattus norvegicus. As to the kind of experiment: Anticonvulsant activity in corneal kindled rats was determined when 25 mg/kg was administered intraperitoneally. The note with it: route intraperitoneal. Summed up:
as §1

In test [3] the test system is Rattus norvegicus. As to the kind of experiment: Anticonvulsant activity in corneal kindled rats was determined when 10 mg/kg was administered intraperitoneally. The note with it: route intraperitoneal. The method in brief: as §1
Test [4] concerns Rattus norvegicus. Nature of the test: Anticonvulsant activity in corneal kindled rats was determined when 150 mg/kg was administered intraperitoneally. The note with it: route intraperitoneal. Summed up: as §1
In test [5] the test system is Rattus norvegicus. As to the kind of experiment: Anticonvulsant activity in corneal kindled rats was determined when 100 mg/kg was administered intraperitoneally. The note with it: route intraperitoneal. The method in brief: as §1
Test [6] deals with Mus musculus. Nature of the test: Minimal motor impairment activity by Rotarod test in mice following i.p. administration. The note with it: ip. Summed up:
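Rotorod neurotoxicity test in male albino CF No. 1 mice dosed ip, run at the time of peak effect. Impairment was defined as failure to keep equilibrium for 60 s in each of three trials on the rotating rod. With groups of at least eight mice across various doses, the median motor-impairing dose and its 95% confidence interval were calculated.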

Test [7] has as its system Rattus norvegicus. As to the kind of experiment: Minimal motor impairment activity by Rotarod test in rat following p.o. administration. The note with it: po. The method in brief:
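Minimal motor impairment in male Sprague–Dawley rats (100 g) after oral dosing was judged at the time of peak effect. The criterion was overt ataxia, abnormal gait and stance, and/or loss of placing response and muscle tone. Groups had at least eight rats across various doses, and the median impairing dose with its 95% confidence interval was calculated.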
A general note: The rotarod test checks motor coordination on a turning rod.

The test system of test [8] is Mus musculus. Nature of the test: Anticonvulsant activity was measured by maximal electroshock seizure test in mice by ip administration. Summed up:
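Male albino CF No. 1 mice (18–25 g) were dosed ip and tested by maximal electroshock at the previously determined time of peak effect. Groups of at least eight mice received various doses until at least two points fell between 0% and 100% protection. ED50 and its 95% confidence interval were calculated. Single-dose entries give protection percentage at the indicated dose.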

The subject of test [9] is Rattus norvegicus. Nature of the test: Anticonvulsant activity in corneal kindled rats was determined when 75 mg/kg was administered intraperitoneally. The note with it: route intraperitoneal. The method in brief: as §1

The term ED50 denotes the dose at which the effect has come halfway, by size or by number of responders. A high value points to weaker potency. `O=C1NC(=O)C(c2ccccc2)(c2ccccc2)N1` [PHENYTOIN]: the Seizure score is given as 4.4 in [1]; 4.7 in test [2]; 5 in test [3]; 3 in test [4]; 3 in test [5]; 3.7 in test [9]. The values for the ED50 in test [6], in test [7] and in test [8] were 42.8 mg/kg, over 500 mg/kg and 6.5 mg/kg, respectively.
